Among the data in ChEMBL document CHEMBL1149903, “Synthesis and biological evaluation of thiobenzanilides as anticancer agents” (Bioorg Med Chem, 2008) are Activity and viability values, retold here.

Structures are written as SMILES. The source made the active and inactive calls. The rule behind the calls is not given here.

In data set [1] the test system is A-375. The data set is described as follows: Effect on intracellular ATP content in human A375 cells at 10 uM after 24 hrs by firefly luciferase luminescence relative to control. The data set is classed as functional. The method, boiled down:
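Intracellular ATP measured by firefly luciferin–luciferase bioluminescence (ATPlite kit). A375 cells treated 24 h with 10 µM agent, then lysed; debris removed by centrifugation and supernatant assayed. Relative ATP expressed as percentage of the 0 µM level.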

Data set [2] is described as follows: Cytotoxicity against human 293T cells at 10 uM by MTS assay. The data set is classed as cell-based, HEK-293T. To be noted: read-out: Survival. The method, boiled down:
(§1)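 MTS proliferation assay. Cells were seeded at 2500 cells/well and incubated overnight, then exposed to compound at 10 µM for 24 h. MTS tetrazolium premixed with phenazine ethosulfate was then added and incubated 1–2 h at 37 °C. Absorbance was read at 490 nm against a 690 nm reference. Value reported is survival as % of control.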

The test system of data set [3] is A-375. Kind of data set: Induction of apoptosis in human A375 cells assessed as increase in intracellular H2O2 release at 10 uM after 4 hrs in presence of catalase.
Data set [4] relates to A-375. The data set is described as follows: Cytotoxicity against human A375 cells at 10 uM by MTS assay. The data set is classed as functional. The settings on record: read-out: Survival. The method, boiled down: as §1
For data set [5], the system named is A-375. Kind of data set: Cell cycle arrest in human A375 cells assessed as accumulation at G1 phase at 10 uM after 24 hrs by flow cytometry. The format is functional. The method, boiled down: (§2)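 A375 cells exposed 24 h to 10 µM agent, DMSO control. Harvested by trypsinization, washed in PBS, fixed in ice-cold 70% ethanol 30 min. RNase A 1 mg/mL (with trisodium citrate) at 37 °C 30 min. Stained with PI/citrate/Triton X-100 DNA solution 30 min at room temperature in the dark. DNA content of 10,000 events read by flow cytometry; phase percentages calculated.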

For data set [6], the system named is A-375. Kind of data set: Cell cycle arrest in human A375 cells assessed as accumulation at S phase at 10 uM after 24 hrs by flow cytometry. The data set is classed as functional. An outline of the steps:
as §2
A general note: Flow cytometry measures light scatter and fluorescence of single cells or particles in a stream.

Data set [7] relates to A-375. The data set is described as follows: Induction of apoptosis in human A375 cells assessed as increase in intracellular H2O2 release at 10 uM after 4 hrs.
The test system of data set [8] is A-375. Kind of data set: Induction of apoptosis in human A375 cells assessed as disruption of mitochondrial membrane potential at 10 uM after 24 hrs of labeling with rhodamine 123-dye by flow cytometry. The data set is classed as functional, cell-based. The method, boiled down:
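Exponentially growing A375 cells treated 24 h at 10 µM, then trypsinized and pelleted. Resuspended in rhodamine 123 (10 µg/mL) for 30 min at room temperature, washed twice in PBS and read at once by flow cytometry (FL-1, 530/30 nm band pass).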

Data set [9] relates to A-375. The data set is described as follows: Induction of apoptosis in human A375 cells assessed as caspase 3 activation at 10 uM after 24 hrs by Western blot analysis relative to control. The format is functional, cell-based. An outline of the steps:
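Lysates of A375 cells exposed 24 h to 10 µM agent; 40 µg protein per lane run on 10% SDS-PAGE and transferred to PVDF. Blocked in 5% skim milk in PBS-T, then probed with rabbit polyclonal anti-caspase-3 (p20 active form), with actin as loading control. HRP secondary and chemiluminescence detection; band amounts quantified by densitometry.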

Data set [10] relates to A-375. The data set is described as follows: Induction of apoptosis in human A375 cells assessed as annexin V-FITC cells at 10 uM after 24 hrs by annexin V-FITC and PI staining. The data set is classed as functional. An outline of the steps:
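After 24 h at 10 µM, 10⁶ A375 cells per sample were stained with annexin V-FITC and PI at the same time and analysed by flow cytometry. Annexin V⁺/PI⁻ cells were scored as early apoptotic and annexin V⁺/PI⁺ cells as necrotic.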

Data set [11] has as its system K562. Kind of data set: Cytotoxicity against human K562 cells at 10 uM by MTS assay. The settings on record: read-out: Survival. The format is functional. The method, boiled down: as §1
On the technique in general: Formazan colour is commonly taken as a measure of viable cells.

The subject of data set [12] is A-375. Kind of data set: Cell cycle arrest in human A375 cells assessed as accumulation at G2/M phase at 10 uM after 24 hrs by flow cytometry. The format is functional. The method, boiled down:
as §2

Turning to `O=[N+]([O-])c1ccc(NC(=S)c2ccc([N+](=O)[O-])cc2)cc1`, the Activity was found to be 83.6% in data set [1]; 59.9% in data set [5]; 11.3% in data set [6]; 16.3% in [10]; 28.9% in [12]. For the same compound, the viability at 10 µM in [2] is 44%; in data set [4], 39.1%; in data set [11], 47.9%. The result in [3] was inactive. The outcome in data set [7], in data set [8] and in [9] was Active.
As for `O=C(Nc1ccc([N+](=O)[O-])cc1)c1ccc([N+](=O)[O-])cc1`, the viability at 10 µM in data set [2] came out at 85.2%; in data set [4] it was 70.5%; in data set [11], 71.3%.
For `O=[N+]([O-])c1ccc(C(=S)Nc2ccc(C(F)(F)F)cc2)cc1`, the Activity in data set [1] stood at 63.1%; in data set [5] it was 55.4%; in data set [6], 17.1%; in data set [10] it was 33%; in data set [12], 27.6%. Besides, the viability at 10 µM in data set [2] was determined as 41.2%; in data set [4], 36.2%; in data set [11], 41.4%. Besides, the result in data set [3] was inactive. Besides, the outcome in data set [7], in data set [8] and in data set [9] was Active.
As to `O=C(Nc1ccc(Br)cc1)c1ccc([N+](=O)[O-])cc1`, the viability at 10 µM in data set [2] came to 86.9%; in [4], 81.1%; in data set [11], 89.1%.
Regarding `O=C(Nc1ccc(C(F)(F)F)cc1)c1ccc([N+](=O)[O-])cc1`, the viability at 10 µM in data set [2] turned out to be 87.7%; in [4], 87.2%; in [11] it was 81.3%.
Consider `O=[N+]([O-])c1ccc(C(=S)Nc2ccc(Br)cc2)cc1`, for which the Activity in [1] stood at 66.1%; in data set [5], 58.4%; in data set [6], 12.7%; in data set [10], 7.5%; in data set [12], 29%. Also, the viability at 10 µM in data set [2] worked out at 48.4%; in data set [4], 43%; in [11], 42.9%. In addition, the result in [3] was inactive. Besides, the outcome in data set [7], in data set [8] and in [9] was Active.
